In ChEMBL document CHEMBL1125323, “Potent V2/V1a vasopressin antagonists with C-terminal ethylenediamine-linked retro-amino acids” (J Med Chem, 1992):

Legend:
Vasopressin receptor [1] = biological target: T1, Vasopressin receptor (Rattus norvegicus, UniProt P48974+P30560+Q00788); assay: Antivasopressor potency in terms of negative logarithm of the effective doses divided by the estimated volume of distribution; format: functional
Procedure, shortened: (§1)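 Rats anesthetized with urethane, pretreated with phenoxybenzamine; blood pressure responses recorded. USP posterior pituitary reference standard as agonist, given intravenously with antagonist. ED (nmol/kg) is the antagonist dose at which 2x units of agonist match the response to x units without antagonist, log-interpolated from doses above and below. In vivo pA2 uses assumed distribution volume 67 mL/kg.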

Vasopressin receptor [2] = biological target: T1, Vasopressin receptor; assay: Antiantidiuretic potency in terms of negative logarithm of the effective doses divided by the estimated volume of distribution; format: functional, Urine
Procedure, shortened: (§2)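 Water-loaded rats under ethanol anesthesia; urine flow followed. USP posterior pituitary reference standard as agonist, all injections intravenous. Effective dose (nmol/kg) is the antagonist dose reducing the response to 2x units of agonist to that of x units alone, interpolated on a log scale between bracketing doses. pA2 = negative log of ED divided by assumed distribution volume 67 mL/kg.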

[3] = biological target: T2, Vasopressin receptor (Rattus norvegicus) (UniProt P48974+P30560+Q00788); assay: Antivasopressor potency in terms of blood pressure response in rats anesthetized with urethane and pretreated with phenoxybenzamine; format: functional; procedure, shortened: as §1
[4] = biological target: T2, Vasopressin receptor (Rattus norvegicus); assay: Antiantidiuretic potency in terms of measuring changes in urine flow in water-loaded rats under ethanol anesthesia; format: functional; procedure, shortened: as §2

Structure (SMILES)	pA2 (Vasopressin receptor [1])	pA2 (Vasopressin receptor [2])	ED [4]	ED [3]
CC(C)[C@@H]1NC(=O)[C@H](Cc2ccccc2)NC(=O)[C@@H](Cc2ccccc2)NC(=O)CC2(CCCCC2)SSC[C@@H](C(=O)NCCNC(=O)[C@@H](N)CCCN=C(N)N)NC(=O)[C@H](CC(N)=O)NC1=O	7.64	6.91	–	–
CCOc1ccc(C[C@H]2NC(=O)CC3(CCCCC3)SSC[C@@H](C(=O)NCCN)NC(=O)[C@H](CC(N)=O)NC(=O)[C@H](C(C)C)NC(=O)[C@H](Cc3ccccc3)NC2=O)cc1	8.15	7.07	–	–
CCOc1ccc(C[C@H]2NC(=O)CC3(CCCCC3)SSC[C@H](C(=O)N3CCCC3C(=O)NCCNC(=O)[C@@H](N)CCCN=C(N)N)NC(=O)[C@@H](CC(N)=O)NC(=O)[C@H](C(C)C)NC(=O)[C@@H](Cc3ccccc3)NC2=O)cc1 (stereo not given in full)	–	–	0.81 nM/kg	0.48 nM/kg
CCOc1ccc(C[C@H]2NC(=O)CC3(CCCCC3)SSC[C@@H](C(=O)NCCNC(=O)CN)NC(=O)[C@H](CC(N)=O)NC(=O)[C@H](C(C)C)NC(=O)[C@H](Cc3ccccc3)NC2=O)cc1	7.61	6.59	–	–
CCOc1ccc(C[C@H]2NC(=O)CC3(CCCCC3)SSC[C@H](C(=O)NCCN)NC(=O)[C@@H](CC(N)=O)NC(=O)[C@H](C(C)C)NC(=O)[C@@H](Cc3ccccc3)NC2=O)cc1	–	–	5.7 nM/kg	0.47 nM/kg
CCOc1ccc(C[C@H]2NC(=O)CC3(CCCCC3)SSC[C@H](C(=O)NCCNC(=O)[C@H](N)CCCCN)NC(=O)[C@@H](CC(N)=O)NC(=O)[C@H](C(C)C)NC(=O)[C@@H](Cc3ccccc3)NC2=O)cc1	–	–	1.2 nM/kg	0.82 nM/kg
CCOc1ccc(C[C@H]2NC(=O)CC3(CCCCC3)SSC[C@H](C(=O)N3CCCC3C(=O)N[C@H](CCCN=C(N)N)C(=O)NCCNC(=O)[C@H](N)CCCN=C(N)N)NC(=O)[C@@H](CC(N)=O)NC(=O)[C@H](C(C)C)NC(=O)[C@@H](Cc3ccccc3)NC2=O)cc1 (stereo not given in full)	–	–	1.4 nM/kg	0.51 nM/kg
CC(C)C[C@H]1NC(=O)CC2(CCCCC2)SSC[C@@H](C(=O)NCCNC(=O)[C@@H](N)CCCN=C(N)N)NC(=O)[C@H](CC(N)=O)NC(=O)[C@H](C(C)C)NC(=O)[C@H](Cc2ccccc2)NC1=O	6.08	< 5.5	–	–
CCOc1ccc(C[C@H]2NC(=O)CC3(CCCCC3)SSC[C@H](C(=O)N3CCCC3C(=O)NCCNC(=O)[C@@H](N)CCCN)NC(=O)[C@@H](CC(N)=O)NC(=O)[C@H](C(C)C)NC(=O)[C@@H](Cc3ccccc3)NC2=O)cc1 (stereo not given in full)	–	–	0.82 nM/kg	0.95 nM/kg
CCOc1ccc(C[C@H]2NC(=O)CC3(CCCCC3)SSC[C@H](C(=O)N[C@H](CCCN=C(N)N)C(=O)NCC(=O)NCCNC(=O)[C@H](N)CCCN=C(N)N)NC(=O)[C@@H](CC(N)=O)NC(=O)[C@H](C(C)C)NC(=O)[C@@H](Cc3ccccc3)NC2=O)cc1	–	–	0.91 nM/kg	0.73 nM/kg
CCOc1ccc(C[C@H]2NC(=O)CC3(CCCCC3)SSC[C@@H](C(=O)N3CCC[C@H]3C(=O)NCCNC(=O)[C@H](N)CCCN=C(N)N)NC(=O)[C@H](CC(N)=O)NC(=O)[C@H](C(C)C)NC(=O)[C@H](Cc3ccccc3)NC2=O)cc1	8.15	7.92	–	–
CCOc1ccc(C[C@H]2NC(=O)CC3(CCCCC3)SSC[C@H](C(=O)N3CCCC3C(=O)NCCNC(=O)[C@@H](N)CCCCN)NC(=O)[C@@H](CC(N)=O)NC(=O)[C@H](C(C)C)NC(=O)[C@@H](Cc3ccccc3)NC2=O)cc1 (stereo not given in full)	–	–	1.2 nM/kg	0.57 nM/kg
CC(C)C[C@H]1NC(=O)CC2(CCCCC2)SSC[C@H](C(=O)NCCNC(=O)C(N)CCCN=C(N)N)NC(=O)[C@@H](CC(N)=O)NC(=O)[C@H](C(C)C)NC(=O)[C@@H](Cc2ccccc2)NC1=O (stereo not given in full)	–	–	> 234 nM/kg	58 nM/kg
CCOc1ccc(C[C@H]2NC(=O)CC3(CCCCC3)SSC[C@@H](C(=O)NCCNC(=O)[C@H](N)CCCN)NC(=O)[C@H](CC(N)=O)NC(=O)[C@H](C(C)C)NC(=O)[C@H](Cc3ccccc3)NC2=O)cc1	8.06	7.24	–	–
CC(C)[C@@H]1NC(=O)[C@@H](Cc2ccccc2)NC(=O)[C@@H](Cc2ccccc2)NC(=O)CC2(CCCCC2)SSC[C@H](C(=O)NCCNC(=O)C(N)CCCN=C(N)N)NC(=O)[C@@H](CC(N)=O)NC1=O (stereo not given in full)	–	–	8.4 nM/kg	1.7 nM/kg
CCOc1ccc(C[C@H]2NC(=O)CC3(CCCCC3)SSC[C@H](C(=O)NCCNC(=O)[C@H](N)CCCN)NC(=O)[C@@H](CC(N)=O)NC(=O)[C@H](C(C)C)NC(=O)[C@@H](Cc3ccccc3)NC2=O)cc1	–	–	1.9 nM/kg	1.06 nM/kg
CCOc1ccc(C[C@H]2NC(=O)CC3(CCCCC3)SSC[C@@H](C(=O)N[C@@H](CCCN=C(N)N)C(=O)NCC(=O)NCCNC(=O)[C@@H](N)CCCN=C(N)N)NC(=O)[C@H](CC(N)=O)NC(=O)[C@H](C(C)C)NC(=O)[C@H](Cc3ccccc3)NC2=O)cc1	7.96	7.87	–	–
CCOc1ccc(C[C@H]2NC(=O)CC3(CCCCC3)SSC[C@@H](C(=O)NCCNC(=O)[C@@H](N)CCCN)NC(=O)[C@H](CC(N)=O)NC(=O)[C@H](C(C)C)NC(=O)[C@H](Cc3ccccc3)NC2=O)cc1	7.8	7.55	–	–
CC[C@H](C)[C@H]1NC(=O)CC2(CCCCC2)SSC[C@H](C(=O)NCCNC(=O)C(N)CCCN=C(N)N)NC(=O)[C@@H](CC(N)=O)NC(=O)[C@H](C(C)C)NC(=O)[C@@H](Cc2ccccc2)NC1=O (stereo not given in full)	–	–	100 nM/kg	47 nM/kg
CCOc1ccc(C[C@H]2NC(=O)CC3(CCCCC3)SSC[C@H](C(=O)NCCNC(=O)[C@@H](N)CCCN)NC(=O)[C@@H](CC(N)=O)NC(=O)[C@H](C(C)C)NC(=O)[C@@H](Cc3ccccc3)NC2=O)cc1	–	–	4 nM/kg	0.59 nM/kg
CCOc1ccc(C[C@H]2NC(=O)CC3(CCCCC3)SSC[C@H](C(=O)NCCNC(=O)CN)NC(=O)[C@@H](CC(N)=O)NC(=O)[C@H](C(C)C)NC(=O)[C@@H](Cc3ccccc3)NC2=O)cc1	–	–	18 nM/kg	1.66 nM/kg
CC[C@@H](C)[C@H]1NC(=O)CC2(CCCCC2)SSC[C@@H](C(=O)NCCNC(=O)[C@@H](N)CCCN=C(N)N)NC(=O)[C@H](CC(N)=O)NC(=O)[C@H](C(C)C)NC(=O)[C@H](Cc2ccccc2)NC1=O	6.16	5.8	–	–
CCOc1ccc(C[C@H]2NC(=O)CC3(CCCCC3)SSC[C@H](C(=O)N3CCCC3C(=O)N[C@@H](CCCN=C(N)N)C(=O)NCCNC(=O)[C@H](N)CCCN=C(N)N)NC(=O)[C@@H](CC(N)=O)NC(=O)[C@H]([C@H](C)CC)NC(=O)[C@@H](Cc3ccccc3)NC2=O)cc1 (stereo not given in full)	–	–	0.57 nM/kg	0.36 nM/kg
CCOc1ccc(C[C@H]2NC(=O)CC3(CCCCC3)SSC[C@@H](C(=O)N3CCC[C@H]3C(=O)NCCNC(=O)[C@H](N)CCCCN)NC(=O)[C@H](CC(N)=O)NC(=O)[C@H](C(C)C)NC(=O)[C@H](Cc3ccccc3)NC2=O)cc1	8.08	7.78	–	–

More lines, main results first:

pA2 (Vasopressin receptor [1])	pA2 (Vasopressin receptor [2])	ED [4]	Structure (SMILES)	ED [3]
–	–	1.8 nM/kg	CCOc1ccc(C[C@H]2NC(=O)CC3(CCCCC3)SSC[C@H](C(=O)NCCNC(=O)[C@@H](CCCN=C(N)N)NC(=O)[C@H](N)CCCN=C(N)N)NC(=O)[C@@H](CC(N)=O)NC(=O)[C@H](C(C)C)NC(=O)[C@@H](Cc3ccccc3)NC2=O)cc1	0.86 nM/kg
–	–	27 nM/kg	CCOc1ccc(C[C@@H]2NC(=O)CC3(CCCCC3)SSC[C@H](C(=O)NCCNC(=O)C(N)CCCN=C(N)N)NC(=O)[C@@H](CC(N)=O)NC(=O)[C@H](C(C)C)NC(=O)[C@@H](Cc3ccccc3)NC2=O)cc1 (stereo not given in full)	0.76 nM/kg
7.95	7.54	–	CCOc1ccc(C[C@H]2NC(=O)CC3(CCCCC3)SSC[C@@H](C(=O)NCCNC(=O)[C@@H](N)CCCN=C(N)N)NC(=O)[C@H](CC(N)=O)NC(=O)[C@H](C(C)C)NC(=O)[C@H](Cc3ccccc3)NC2=O)cc1	–
7.97	6.39	–	CCOc1ccc(C[C@@H]2NC(=O)CC3(CCCCC3)SSC[C@@H](C(=O)NCCNC(=O)[C@@H](N)CCCN=C(N)N)NC(=O)[C@H](CC(N)=O)NC(=O)[C@H](C(C)C)NC(=O)[C@H](Cc3ccccc3)NC2=O)cc1	–
–	–	1.1 nM/kg	CCOc1ccc(C[C@H]2NC(=O)CC3(CCCCC3)SSC[C@H](C(=O)N[C@H](CCCN=C(N)N)C(=O)NCC(N)=O)NC(=O)[C@@H](CC(N)=O)NC(=O)[C@H](C(C)C)NC(=O)[C@@H](Cc3ccccc3)NC2=O)cc1	0.56 nM/kg
8.15	7.95	–	CCOc1ccc(C[C@H]2NC(=O)CC3(CCCCC3)SSC[C@@H](C(=O)NCCNC(=O)[C@H](N)CCCN=C(N)N)NC(=O)[C@H](CC(N)=O)NC(=O)[C@H](C(C)C)NC(=O)[C@H](Cc3ccccc3)NC2=O)cc1	–
8.05	8.03	–	CCOc1ccc(C[C@H]2NC(=O)CC3(CCCCC3)SSC[C@@H](C(=O)N[C@@H](CCCN=C(N)N)C(=O)NCC(=O)NCCN)NC(=O)[C@H](CC(N)=O)NC(=O)[C@H](C(C)C)NC(=O)[C@H](Cc3ccccc3)NC2=O)cc1	–
8.09	7.82	–	CCOc1ccc(C[C@H]2NC(=O)CC3(CCCCC3)SSC[C@@H](C(=O)N[C@@H](CCCN=C(N)N)C(=O)NCC(N)=O)NC(=O)[C@H](CC(N)=O)NC(=O)[C@H](C(C)C)NC(=O)[C@H](Cc3ccccc3)NC2=O)cc1	–
–	–	0.65 nM/kg	CCOc1ccc(C[C@H]2NC(=O)CC3(CCCCC3)SSC[C@H](C(=O)N[C@H](CCCN=C(N)N)C(=O)NCC(=O)NCCN)NC(=O)[C@@H](CC(N)=O)NC(=O)[C@H](C(C)C)NC(=O)[C@@H](Cc3ccccc3)NC2=O)cc1	0.59 nM/kg
–	–	0.83 nM/kg	CCOc1ccc(C[C@H]2NC(=O)CC3(CCCCC3)SSC[C@H](C(=O)NCCNC(=O)[C@@H](N)CCCN=C(N)N)NC(=O)[C@@H](CC(N)=O)NC(=O)[C@H](C(C)C)NC(=O)[C@@H](Cc3ccccc3)NC2=O)cc1	0.47 nM/kg
–	–	2.1 nM/kg	CCOc1ccc(C[C@H]2NC(=O)CC3(CCCCC3)SSC[C@H](C(=O)NCCNC(=O)C(N)CCCN=C(N)N)NC(=O)[C@@H](CC(N)=O)NC(=O)[C@H](C(C)C)NC(=O)[C@@H](Cc3ccccc3)NC2=O)cc1 (stereo not given in full)	0.75 nM/kg
